Assay results: ChEMBL document CHEMBL1123628, “Streptonigrin and lavendamycin partial structures. Probes for the minimum, potent pharmacophore of streptonigrin, lavendamycin, and synthetic quinoline-5,8-diones” (J Med Chem, 1987)
In brackets after ≈: the same amount, converted by molar mass.

Tested on: B16
Experiment: Cytotoxic activity against mouse melanoma cell culture(B-16)
Format: functional, cell-based
Outline: (§1)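 10^4 B16 or L-1210 (ATCC 219) cells were seeded per well in DMEM with 5% bovine serum and grown 48 h at 37 °C under 5% CO2. Agents from 10 mg/mL stocks in 95% ethanol or DMSO were added as 2× medium, then 48 h more. L-1210 cells were dispersed by pipetting; B16 were detached with 0.01% trypsin/0.1% EDTA for 5 min at 37 °C. Cells were counted by hemocytometer or Coulter counter, and the dose halving the count versus untreated controls was read from the count–concentration plot.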

SMILES | IC50 [µg/mL]
COC(=O)c1cccc(-c2ccc3c(n2)C(=O)C(=N)C=C3O)n1 | 0.9 (≈ 2.91 µM)
COC(=O)c1ccc(N)c(-c2ccc3c(n2)C(=O)C(=N)C=C3O)c1 | 0.4 (≈ 1.24 µM)
NC1=CC(=O)c2ccc(-c3ccccn3)nc2C1=O | 0.26 (≈ 1.03 µM)

Tested on: B16
Experiment: Cytotoxicity against mouse melanoma cell culture(B-16)
Format: functional, cell-based
Outline: as §1

SMILES | IC50 [µg/mL]
NC1=CC(=O)c2ccc(-c3cccc(C(=O)O)n3)nc2C1=O | > 20
COC(=O)c1[nH]c(-c2ccc3c(n2)C(=O)C(=N)C=C3O)c2nc3ccccc3c-2c1C | 3.1 (≈ 7.52 µM)
COC1=C(N)C(=O)c2nc(-c3nc(C(=O)O)c(C)c(-c4ccc(OC)c(OC)c4O)c3N)ccc2C1=O [STREPTONIGRIN] | 0.48 (≈ 0.948 µM)
COC(=O)c1nc(-c2ccc3c(n2)C(=O)C(=N)C(OC)=C3O)c(N)c(-c2ccc(OC)c(OC)c2O)c1C | 1.5 (≈ 2.88 µM)

Tested on: CCRF-CEM
Experiment: Cytotoxic activity against human lymphoblastic leukemia cell culture (CCRF-CEM)
Format: functional, cell-based

SMILES | IC50 [µg/mL]
COC(=O)c1cccc(-c2ccc3c(n2)C(=O)C(=N)C=C3O)n1 | 0.1 (≈ 0.323 µM)
COC(=O)c1ccc(N)c(-c2ccc3c(n2)C(=O)C(=N)C=C3O)c1 | 0.4 (≈ 1.24 µM)
NC1=CC(=O)c2ccc(-c3ccccn3)nc2C1=O | 0.09 (≈ 0.358 µM)

Tested on: CCRF-CEM
Experiment: Cytotoxicity against human lymphoblastic leukemia cell culture (CCRF-CEM)
Format: functional, cell-based

SMILES | IC50 [µg/mL]
NC1=CC(=O)c2ccc(-c3cccc(C(=O)O)n3)nc2C1=O | 2.1 (≈ 7.11 µM)
COC1=C(N)C(=O)c2nc(-c3nc(C(=O)O)c(C)c(-c4ccc(OC)c(OC)c4O)c3N)ccc2C1=O [STREPTONIGRIN] | 0.00017 (≈ 0.000336 µM)
COC(=O)c1nc(-c2ccc3c(n2)C(=O)C(=N)C(OC)=C3O)c(N)c(-c2ccc(OC)c(OC)c2O)c1C | 0.017 (≈ 0.0327 µM)

Tested on: Candida albicans
Experiment: Antimicrobial activity was determined against Candida albicans ATCC 10231
Format: functional
Outline: (§2)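 MICs (µg/mL) were determined by agar dilution/streak against S. aureus ATCC 13709, E. coli ATCC 9637, S. gallinarum ATCC 9184, K. pneumoniae ATCC 10031, M. smegmatis ATCC 607, P. aeruginosa ATCC 27853 and C. albicans ATCC 10231.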

MIC [µg/mL] | SMILES
> 50 | NC1=CC(=O)c2ccc(-c3cccc(C(=O)O)n3)nc2C1=O
> 50 | COC(=O)c1cccc(-c2ccc3c(n2)C(=O)C(=N)C=C3O)n1
12.5 (≈ 24.7 µM) | COC1=C(N)C(=O)c2nc(-c3nc(C(=O)O)c(C)c(-c4ccc(OC)c(OC)c4O)c3N)ccc2C1=O [STREPTONIGRIN]
> 50 | COC(=O)c1ccc(N)c(-c2ccc3c(n2)C(=O)C(=N)C=C3O)c1
50 (≈ 199 µM) | NC1=CC(=O)c2ccc(-c3ccccn3)nc2C1=O

SMILES | MIC [µg/mL]
COC(=O)c1nc(-c2ccc3c(n2)C(=O)C(=N)C(OC)=C3O)c(N)c(-c2ccc(OC)c(OC)c2O)c1C | > 100

Tested on: Escherichia coli
Experiment: Antimicrobial activity was determined against Escherichia coli ATCC 9637
Format: functional
Outline: as §2

MIC [µg/mL] | SMILES
> 50 | NC1=CC(=O)c2ccc(-c3cccc(C(=O)O)n3)nc2C1=O
> 50 | COC(=O)c1cccc(-c2ccc3c(n2)C(=O)C(=N)C=C3O)n1
6.25 (≈ 12.3 µM) | COC1=C(N)C(=O)c2nc(-c3nc(C(=O)O)c(C)c(-c4ccc(OC)c(OC)c4O)c3N)ccc2C1=O [STREPTONIGRIN]
> 50 | COC(=O)c1ccc(N)c(-c2ccc3c(n2)C(=O)C(=N)C=C3O)c1
> 100 | NC1=CC(=O)c2ccc(-c3ccccn3)nc2C1=O

SMILES | MIC [µg/mL]
COC(=O)c1nc(-c2ccc3c(n2)C(=O)C(=N)C(OC)=C3O)c(N)c(-c2ccc(OC)c(OC)c2O)c1C | > 100

Tested on: Epidermoid carcinoma cell line
Experiment: Cytotoxic activity against human epidermoid carcinoma of the nasopharynx (9KB)
Format: functional, cell-based
Outline: (§3)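 P388 (9PS, NCI-supplied line) and 9KB IC50s (µg/mL) followed NCI cell culture protocols. Samples were run in duplicate, and growth was compared with untreated controls. IC50 was extrapolated from a least-squares fit of the dose–response curve.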

SMILES | IC50 [µg/mL]
COC(=O)c1cccc(-c2ccc3c(n2)C(=O)C(=N)C=C3O)n1 | 0.17 (≈ 0.55 µM)
COC(=O)c1ccc(N)c(-c2ccc3c(n2)C(=O)C(=N)C=C3O)c1 | 2.7 (≈ 8.35 µM)
NC1=CC(=O)c2ccc(-c3ccccn3)nc2C1=O | 0.1 (≈ 0.398 µM)

Tested on: Epidermoid carcinoma cell line
Experiment: Cytotoxicity against human epidermoid carcinoma of the nasopharynx (9KB)
Format: functional, cell-based
Outline: as §3

SMILES | IC50 [µg/mL]
NC1=CC(=O)c2ccc(-c3cccc(C(=O)O)n3)nc2C1=O | > 10
COC1=C(N)C(=O)c2nc(-c3nc(C(=O)O)c(C)c(-c4ccc(OC)c(OC)c4O)c3N)ccc2C1=O [STREPTONIGRIN] | 0.0025 (≈ 0.00494 µM)
COC(=O)c1nc(-c2ccc3c(n2)C(=O)C(=N)C(OC)=C3O)c(N)c(-c2ccc(OC)c(OC)c2O)c1C | 0.53 (≈ 1.02 µM)

Tested on: L1210
Experiment: Cytotoxic activity against mouse lymphoblastic leukemia cell culture (L-1210)
Format: functional, cell-based
Outline: as §1

SMILES | IC50 [µg/mL]
COC(=O)c1cccc(-c2ccc3c(n2)C(=O)C(=N)C=C3O)n1 | 0.4 (≈ 1.29 µM)
COC(=O)c1ccc(N)c(-c2ccc3c(n2)C(=O)C(=N)C=C3O)c1 | 0.6 (≈ 1.86 µM)
NC1=CC(=O)c2ccc(-c3ccccn3)nc2C1=O | 0.42 (≈ 1.67 µM)

Tested on: L1210
Experiment: Cytotoxicity against mouse lymphoblastic leukemia cell culture (L-1210)
Format: functional, cell-based
Outline: as §1

SMILES | IC50 [µg/mL]
NC1=CC(=O)c2ccc(-c3cccc(C(=O)O)n3)nc2C1=O | > 20
COC(=O)c1[nH]c(-c2ccc3c(n2)C(=O)C(=N)C=C3O)c2nc3ccccc3c-2c1C | 2.2 (≈ 5.33 µM)
COC1=C(N)C(=O)c2nc(-c3nc(C(=O)O)c(C)c(-c4ccc(OC)c(OC)c4O)c3N)ccc2C1=O [STREPTONIGRIN] | 0.61 (≈ 1.2 µM)
COC(=O)c1nc(-c2ccc3c(n2)C(=O)C(=N)C(OC)=C3O)c(N)c(-c2ccc(OC)c(OC)c2O)c1C | 3.1 (≈ 5.96 µM)

Tested on: Mycolicibacterium smegmatis
Experiment: Antimicrobial activity was determined against Mycobacterium smegmatis ATCC 607
Format: functional
Outline: as §2

MIC [µg/mL] | SMILES
> 50 | NC1=CC(=O)c2ccc(-c3cccc(C(=O)O)n3)nc2C1=O
6.25 (≈ 20.2 µM) | COC(=O)c1cccc(-c2ccc3c(n2)C(=O)C(=N)C=C3O)n1
1.56 (≈ 3.08 µM) | COC1=C(N)C(=O)c2nc(-c3nc(C(=O)O)c(C)c(-c4ccc(OC)c(OC)c4O)c3N)ccc2C1=O [STREPTONIGRIN]
> 50 | COC(=O)c1ccc(N)c(-c2ccc3c(n2)C(=O)C(=N)C=C3O)c1
0.78 (≈ 3.1 µM) | NC1=CC(=O)c2ccc(-c3ccccn3)nc2C1=O

SMILES | MIC [µg/mL]
COC(=O)c1nc(-c2ccc3c(n2)C(=O)C(=N)C(OC)=C3O)c(N)c(-c2ccc(OC)c(OC)c2O)c1C | > 100

Tested on: P388
Experiment: Cytotoxicity against P388 mouse leukemia cell culture (9PS(P388))
Format: functional, cell-based
Outline: as §3

SMILES | IC50 [µg/mL]
NC1=CC(=O)c2ccc(-c3cccc(C(=O)O)n3)nc2C1=O | > 10
COC1=C(N)C(=O)c2nc(-c3nc(C(=O)O)c(C)c(-c4ccc(OC)c(OC)c4O)c3N)ccc2C1=O [STREPTONIGRIN] | 0.045 (≈ 0.0889 µM)
COC(=O)c1nc(-c2ccc3c(n2)C(=O)C(=N)C(OC)=C3O)c(N)c(-c2ccc(OC)c(OC)c2O)c1C | 0.26 (≈ 0.5 µM)

Tested on: P388
Experiment: Cytotoxic activity against P388 mouse leukemia cell culture (9PS(P388))
Format: functional, cell-based
Outline: as §3

SMILES | IC50 [µg/mL]
COC(=O)c1cccc(-c2ccc3c(n2)C(=O)C(=N)C=C3O)n1 | 3.9 (≈ 12.6 µM)
COC(=O)c1ccc(N)c(-c2ccc3c(n2)C(=O)C(=N)C=C3O)c1 | 0.2 (≈ 0.619 µM)
NC1=CC(=O)c2ccc(-c3ccccn3)nc2C1=O | 0.0023 (≈ 0.00915 µM)

Tested on: Pseudomonas aeruginosa
Experiment: Antimicrobial activity was determined against Pseudomonas aeruginosa ATCC 27853 cells
Format: functional
Outline: as §2

MIC [µg/mL] | SMILES
> 50 | NC1=CC(=O)c2ccc(-c3cccc(C(=O)O)n3)nc2C1=O
> 50 | COC(=O)c1cccc(-c2ccc3c(n2)C(=O)C(=N)C=C3O)n1
6.25 (≈ 12.3 µM) | COC1=C(N)C(=O)c2nc(-c3nc(C(=O)O)c(C)c(-c4ccc(OC)c(OC)c4O)c3N)ccc2C1=O [STREPTONIGRIN]
> 50 | COC(=O)c1ccc(N)c(-c2ccc3c(n2)C(=O)C(=N)C=C3O)c1
> 100 | NC1=CC(=O)c2ccc(-c3ccccn3)nc2C1=O

SMILES | MIC [µg/mL]
COC(=O)c1nc(-c2ccc3c(n2)C(=O)C(=N)C(OC)=C3O)c(N)c(-c2ccc(OC)c(OC)c2O)c1C | > 100

Tested on: Salmonella enterica subsp. enterica serovar Gallinarum
Experiment: Antimicrobial activity was determined against Salmonella gallinarum ATCC 9184
Format: functional
Outline: as §2

MIC [µg/mL] | SMILES
> 50 | NC1=CC(=O)c2ccc(-c3cccc(C(=O)O)n3)nc2C1=O
> 50 | COC(=O)c1cccc(-c2ccc3c(n2)C(=O)C(=N)C=C3O)n1
1.56 (≈ 3.08 µM) | COC1=C(N)C(=O)c2nc(-c3nc(C(=O)O)c(C)c(-c4ccc(OC)c(OC)c4O)c3N)ccc2C1=O [STREPTONIGRIN]
> 50 | COC(=O)c1ccc(N)c(-c2ccc3c(n2)C(=O)C(=N)C=C3O)c1
100 (≈ 398 µM) | NC1=CC(=O)c2ccc(-c3ccccn3)nc2C1=O

SMILES | MIC [µg/mL]
COC(=O)c1nc(-c2ccc3c(n2)C(=O)C(=N)C(OC)=C3O)c(N)c(-c2ccc(OC)c(OC)c2O)c1C | > 100

Tested on: Staphylococcus aureus
Experiment: Antimicrobial activity was determined against Staphylococcus aureus ATCC 13709
Format: functional
Outline: as §2

MIC [µg/mL] | SMILES
> 50 | NC1=CC(=O)c2ccc(-c3cccc(C(=O)O)n3)nc2C1=O
6.25 (≈ 20.2 µM) | COC(=O)c1cccc(-c2ccc3c(n2)C(=O)C(=N)C=C3O)n1
< 0.1 | COC1=C(N)C(=O)c2nc(-c3nc(C(=O)O)c(C)c(-c4ccc(OC)c(OC)c4O)c3N)ccc2C1=O [STREPTONIGRIN]
> 50 | COC(=O)c1ccc(N)c(-c2ccc3c(n2)C(=O)C(=N)C=C3O)c1
3.12 (≈ 12.4 µM) | NC1=CC(=O)c2ccc(-c3ccccn3)nc2C1=O

SMILES | MIC [µg/mL]
COC(=O)c1nc(-c2ccc3c(n2)C(=O)C(=N)C(OC)=C3O)c(N)c(-c2ccc(OC)c(OC)c2O)c1C | > 100

Tested on: Klebsiella pneumoniae
Experiment: Antimicrobial activity was determined against Klebsiella pneumoniae ATCC 10031
Format: functional
Outline: as §2

MIC [µg/mL] | SMILES
> 50 | NC1=CC(=O)c2ccc(-c3cccc(C(=O)O)n3)nc2C1=O
50 (≈ 162 µM) | COC(=O)c1cccc(-c2ccc3c(n2)C(=O)C(=N)C=C3O)n1
0.1 (≈ 0.197 µM) | COC1=C(N)C(=O)c2nc(-c3nc(C(=O)O)c(C)c(-c4ccc(OC)c(OC)c4O)c3N)ccc2C1=O [STREPTONIGRIN]
> 50 | COC(=O)c1ccc(N)c(-c2ccc3c(n2)C(=O)C(=N)C=C3O)c1
100 (≈ 398 µM) | NC1=CC(=O)c2ccc(-c3ccccn3)nc2C1=O

SMILES | MIC [µg/mL]
COC(=O)c1nc(-c2ccc3c(n2)C(=O)C(=N)C(OC)=C3O)c(N)c(-c2ccc(OC)c(OC)c2O)c1C | > 100
